Measurements as given in ChEMBL document CHEMBL3046238, “Synthesis and biological activity evaluation of 1,2,3-thiadiazole derivatives as potential elicitors with highly systemic acquired resistance” (2009).
Active and inactive are the calls of the source. No cut-off for these calls is given here.

Columns and labels:
Format in all cases: functional
Alternaria mali = assay: Antifungal activity against Alternaria mali assessed as growth inhibition at 50 ug/mL measured after 2 days post dose; settings: 48 h, read-out: GI
Tobacco mosaic virus [1] = assay: (§1) Induction of systemic acquired resistance against Tobacco mosaic virus (TMV) in tobacco plants exposed to 500 ug/mL compound through leaf spray followed by 7 days culture under green house conditions assessed as inhibition of viral growth in leaves infected with Tobacco mosaic virus (TMV) measured 72 hr post viral infection by half-leaf juice rubbing method; set-up: scale not given: the % may be the effect or the level left
Method in brief: (§2)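 Tobacco plants received compound by leaf spray or by soil irrigation, with double-distilled water as CK. Newly grown leaves were then rub-inoculated with TMV (5.88×10-2 μg/mL), and plants were kept at 25 °C for 72 h. Lesions on inoculated leaves were counted. Inhibition = (CK−A)/CK×100 from mean lesion numbers versus control.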

Fusarium fujikuroi = assay: Antifungal activity against Fusarium fujikuroi assessed as growth inhibition at 50 ug/mL measured after 2 days post dose; settings: 48 h, read-out: GI
Alternaria kikuchiana = assay: Antifungal activity against Alternaria kikuchiana assessed as growth inhibition at 50 ug/mL measured after 2 days post dose; settings: 48 h, read-out: GI
Sclerotinia sclerotiorum = assay: Antifungal activity against Sclerotinia sclerotiorum assessed as growth inhibition at 50 ug/mL measured after 2 days post dose; settings: 48 h, read-out: GI
[2] = system: Fusarium oxysporum f. sp. vasinfectum; assay: Antifungal activity against Fusarium oxysporum f. sp. vasinfectum assessed as growth inhibition at 50 ug/mL measured after 2 days post dose; settings: 48 h, read-out: GI
Tobacco mosaic virus [3] = assay: In vivo antiviral activity against Tobacco mosaic virus (TMV) infected tobacco leaves exposed to 500 ug/mL for 20 min assessed as inhibition of viral growth measured 72 hr post compound treatment compound by half-leaf juice rubbing method
Method in brief: (§3)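 Half-leaf method on tobacco. A fresh leaf from a plant at the 5-6 leaf age was rub-inoculated with TMV (5.88×10-2 μg/mL) and cut along the main vein. One half was immersed in compound solution and the other in double-distilled water, each for 20 min. Halves were kept at 25 °C and 100% humidity for 72 h, then lesions were counted. Three replicates were run. Inhibition = (CK−A)/CK×100 from mean lesion numbers.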

Botrytis cinerea = assay: Antifungal activity against Botryotinia fuckeliana assessed as growth inhibition at 50 ug/mL measured after 2 days post dose; settings: 48 h, read-out: GI
Fusarium oxysporum = assay: Antifungal activity against Fusarium oxysporum assessed as growth inhibition at 50 ug/mL measured after 2 days post dose; settings: 48 h, read-out: GI
Phytophthora infestans = assay: Antifungal activity against Phytophthora infestans assessed as growth inhibition at 50 ug/mL measured after 2 days post dose
Method in brief: (§4)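 Compound stock at 500 μg/mL in DMF, diluted with sterile water in the dish and mixed into potato dextrose agar before setting. A 4 mm diameter fungal plug is placed on the plate and cultured at 24-26 °C. Colony diameter is measured after 2 days.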

[4] = system: Colletotrichum gloeosporioides; assay: Antifungal activity against Glomerella cingulata assessed as growth inhibition at 50 ug/mL measured after 2 days post dose; settings: 48 h, read-out: GI
Alternaria solani = assay: Antifungal activity against Alternaria solani assessed as growth inhibition at 50 ug/mL measured after 2 days post dose; settings: 48 h, read-out: GI
Puccinia triticina [5] = assay: Antifungal activity against Puccinia triticina inoculated on 500 ug/mL compound pre-treated wheat plants with 3 to 5 leaves assessed as growth inhibition
Method in brief: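 Healthy wheat plants at the 3-5 leaf stage were sprayed with compound (500 μg/mL) and then inoculated with spores. Inhibition percentage was calculated against the corresponding spore stack.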

Colletotrichum lagenaria = assay: Antifungal activity against Colletotrichum lagenaria assessed as growth inhibition at 50 ug/mL measured after 2 days post dose; settings: 48 h, read-out: GI
Fusarium graminearum = assay: Antifungal activity against Fusarium graminearum assessed as growth inhibition at 50 ug/mL measured after 2 days post dose; settings: 48 h, read-out: GI; method in brief: as §4
[6] = system: Botryosphaeria berengeriana; assay: Antifungal activity against Botryosphaeria berengeriana assessed as growth inhibition at 50 ug/mL measured after 2 days post dose
Tobacco mosaic virus [7] = assay: as §1, with “50” for “500”; set-up: scale not given: the % may be the effect or the level left; method in brief: as §2
Ustilaginoidea virens = assay: Antifungal activity against Villosiclava virens assessed as growth inhibition at 50 ug/mL measured after 2 days post dose; settings: 48 h, read-out: GI
Mycosphaerella arachidis = assay: Antifungal activity against Mycosphaerella arachidis assessed as growth inhibition at 50 ug/mL measured after 2 days post dose; settings: 48 h, read-out: GI
Phomopsis asparagi = assay: Antifungal activity against Phomopsis asparagi assessed as growth inhibition at 50 ug/mL measured after 2 days post dose; settings: 48 h, read-out: GI
Cytospora mali = assay: Antifungal activity against Valsa mali assessed as growth inhibition at 50 ug/mL measured after 2 days post dose; settings: 48 h, read-out: GI
Ceratobasidium cereale = assay: Antifungal activity against Ceratobasidium cereale assessed as growth inhibition at 50 ug/mL measured after 2 days post dose
Rhizoctonia solani = assay: Antifungal activity against Rhizoctonia solani assessed as growth inhibition at 50 ug/mL measured after 2 days post dose
Tobacco mosaic virus [8] = assay: Antiviral activity against Tobacco mosaic virus (TMV) infected tobacco leaves exposed to 500 ug/mL for 20 min assessed as inhibition of viral growth measured 72 hr post compound treatment compound by half-leaf juice rubbing method; method in brief: as §3
Puccinia triticina [9] = assay: Antifungal activity against Puccinia triticina inoculated on 100 ug/mL compound pre-treated wheat plants with 3 to 5 leaves assessed as growth inhibition
Tobacco mosaic virus [10] = assay: as §1, with “1000” for “500”; set-up: scale not given: the % may be the effect or the level left; method in brief: as §2
Tobacco mosaic virus [11] = assay: Antiviral activity against Tobacco mosaic virus (TMV) infected tobacco leaves exposed to 100 ug/mL for 20 min assessed as inhibition of viral growth measured 72 hr post compound treatment compound by half-leaf juice rubbing method; method in brief: as §3
Tobacco mosaic virus [12] = assay: In vivo antiviral activity against Tobacco mosaic virus (TMV) infected tobacco leaves exposed to 50 ug/mL for 20 min assessed as inhibition of viral growth measured 72 hr post compound treatment compound by half-leaf juice rubbing method; method in brief: as §3
Tobacco mosaic virus [13] = assay: as §1, with “10” for “500”; set-up: scale not given: the % may be the effect or the level left
Method in brief: (§5)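 Tobacco plants receive compound either as leaf spray or as soil irrigation. Newly grown leaves are then rubbed with TMV (5.88 × 10-2 μg/mL). Plants are held 72 h at 25 °C and viral lesions are counted. Inhibition ratio = (CK − A)/CK × 100, from mean lesion numbers versus control. Water is CK; tiadinil and BTH are positive controls.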

Tobacco mosaic virus [14] = assay: Antiviral activity against Tobacco mosaic virus (TMV) infected tobacco leaves exposed to 1000 ug/mL for 20 min assessed as inhibition of viral growth measured 72 hr post compound treatment compound by half-leaf juice rubbing method; method in brief: as §3
Tobacco mosaic virus [15] = assay: as §1, with “100” for “500”, “irrigation based soil treatment” for “leaf spray”; set-up: scale not given: the % may be the effect or the level left; method in brief: as §2
Tobacco mosaic virus [16] = assay: Antiviral activity against Tobacco mosaic virus (TMV) infected tobacco leaves exposed to 50 ug/mL for 20 min assessed as inhibition of viral growth measured 72 hr post compound treatment compound by half-leaf juice rubbing method; method in brief: as §3
Tobacco mosaic virus [17] = assay: as §1, with “50” for “500”, “irrigation based soil treatment” for “leaf spray”; set-up: scale not given: the % may be the effect or the level left; method in brief: as §2
Tobacco mosaic virus [18] = assay: as §1, with “10” for “500”, “irrigation based soil treatment” for “leaf spray”; set-up: scale not given: the % may be the effect or the level left; method in brief: as §5
Tobacco mosaic virus [19] = assay: Antiviral activity against Tobacco mosaic virus (TMV) infected tobacco leaves exposed to 10 ug/mL for 20 min assessed as inhibition of viral growth measured 72 hr post compound treatment compound by half-leaf juice rubbing method
Method in brief: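 Direct (in vitro) anti-TMV test by half-leaf method. A tobacco leaf at 5-6 leaf age is rubbed with TMV (5.88 × 10-2 μg/mL) and cut along the main vein. One half is immersed in compound and the other in double-distilled water for 20 min. Halves are kept 72 h at 25 °C and 100% humidity, then lesions are counted. Inhibition is derived from mean lesion numbers on the two halves. Triplicates; DHT is the positive control.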

Tobacco mosaic virus [20] = assay: as §1, with “1000” for “500”, “irrigation based soil treatment” for “leaf spray”; set-up: scale not given: the % may be the effect or the level left; method in brief: as §2
Tobacco mosaic virus [21] = assay: In vivo antiviral activity against Tobacco mosaic virus (TMV) infected tobacco leaves exposed to 10 ug/mL for 20 min assessed as inhibition of viral growth measured 72 hr post compound treatment compound by half-leaf juice rubbing method
Tobacco mosaic virus [22] = assay: In vivo antiviral activity against Tobacco mosaic virus (TMV) infected tobacco leaves exposed to 100 ug/mL for 20 min assessed as inhibition of viral growth measured 72 hr post compound treatment compound by half-leaf juice rubbing method; method in brief: as §3
Tobacco mosaic virus [23] = assay: as §1, with “100” for “500”; set-up: scale not given: the % may be the effect or the level left; method in brief: as §2
Tobacco mosaic virus [24] = assay: as §1, with “irrigation based soil treatment” for “leaf spray”; set-up: scale not given: the % may be the effect or the level left; method in brief: as §2

`Cc1ccc(NC(=O)c2snnc2C)cc1Cl` [TIADINIL] showed an inhibition of growth at 50 µg/mL (Alternaria mali) of 32.1%, an Activity (Tobacco mosaic virus [1]) of 40% and an inhibition of growth at 50 µg/mL (Fusarium fujikuroi) of 0%. The inhibition of growth at 50 µg/mL (Alternaria kikuchiana) was 0%, the inhibition of growth at 50 µg/mL (Sclerotinia sclerotiorum) was 34.4% and the inhibition of growth at 50 µg/mL [2] was 5.3%. For the same molecule, the “growth inhibition (GI)” value (Tobacco mosaic virus [3]) was 0%, the inhibition of growth at 50 µg/mL (Botrytis cinerea) was 23.9% and the inhibition of growth at 50 µg/mL (Fusarium oxysporum) was 12.5%. The “growth inhibition (GI)” value (Phytophthora infestans) was “inactive”, the inhibition of growth at 50 µg/mL [4] was 51.6% and the inhibition of growth at 50 µg/mL (Alternaria solani) was 0%. The “growth inhibition (GI)” value (Puccinia triticina [5]) was 40%, the inhibition of growth at 50 µg/mL (Colletotrichum lagenaria) was 22.8% and the inhibition of growth at 50 µg/mL (Fusarium graminearum) was 25%. The “growth inhibition (GI)” value [6] was “inactive”, the Activity (Tobacco mosaic virus [7]) was 63% and the inhibition of growth at 50 µg/mL (Ustilaginoidea virens) was 12%. It also gave an inhibition of growth at 50 µg/mL (Mycosphaerella arachidis) of 13.6%, an inhibition of growth at 50 µg/mL (Phomopsis asparagi) of 60% and an inhibition of growth at 50 µg/mL (Cytospora mali) of 3.6%. The “growth inhibition (GI)” value (Ceratobasidium cereale) was “inactive”, the “growth inhibition (GI)” value (Rhizoctonia solani) was “inactive” and the “growth inhibition (GI)” value (Tobacco mosaic virus [8]) was 0%.

`N#Cc1c(Cl)c(Cl)c(Cl)c(C#N)c1Cl` [CHLOROTHALONIL] was tested, and the “growth inhibition (GI)” value (Puccinia triticina [9]) was 100%.

With `CSC(=O)c1cccc2nnsc12` [ACIBENZOLAR-S-METHYL] the Activity (Tobacco mosaic virus [1]) was 95%, the Activity (Tobacco mosaic virus [10]) was 97% and the “growth inhibition (GI)” value (Tobacco mosaic virus [11]) was 2%. The “growth inhibition (GI)” value (Tobacco mosaic virus [12]) was 15%, the “growth inhibition (GI)” value (Tobacco mosaic virus [3]) was 8% and the Activity (Tobacco mosaic virus [13]) was 50%. The “growth inhibition (GI)” value (Tobacco mosaic virus [14]) was 8%, the “growth inhibition (GI)” value (Puccinia triticina [5]) was 0% and the Activity (Tobacco mosaic virus [15]) was 96%. For the same molecule, the Activity (Tobacco mosaic virus [7]) was 92%, the “growth inhibition (GI)” value (Tobacco mosaic virus [16]) was 0% and the Activity (Tobacco mosaic virus [17]) was 92%. For the same molecule, the Activity (Tobacco mosaic virus [18]) was 63%, the “growth inhibition (GI)” value (Tobacco mosaic virus [19]) was 0% and the Activity (Tobacco mosaic virus [20]) was 98%. For the same molecule, the “growth inhibition (GI)” value (Tobacco mosaic virus [21]) was 6%, the “growth inhibition (GI)” value (Tobacco mosaic virus [22]) was 10% and the Activity (Tobacco mosaic virus [23]) was 95%. For the same molecule, the Activity (Tobacco mosaic virus [24]) was 95% and the “growth inhibition (GI)” value (Tobacco mosaic virus [8]) was 4%.
